# Assay outcomes deposited in PubChem BioAssay by several laboratories.
# Compounds with a hit are over-represented: about 5.5% of the library has one in this group of screens.
# WT yeast gro inh – growth inhibition of WT yeast, mitochondrial fusion screen. actives 2.1% (n = 190,000). inhibition, % at 10 µM. AID 1362. mitochondrial fusion phenotypic screen, WT strain; in the data active = inhibition above about 58%; tested in S. cerevisiae
# Yeast lifespan up – extends the lifespan of yeast; S. cerevisiae growth with nicotinamide, OD615; deaD strain in restrictive glucose medium; inhibition of the nicotinamide effect, % at 10 µM; actives 0.68% (n = 130,000); AID 775;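 active = inhibition above a set limit, placed 3 SD over the median of all compounds, cut at about 26% in these data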;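 note: 0% = nicotinamide-treated wells and 100% = cells grown without nicotinamide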
#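 System: DeaD-strain S. cerevisiae / Buffer or medium: CSMM-D, restrictive glucose (dextrose) synthetic minimal medium / Probe or stimulus: nicotinamide, 1.5 mM, co-present with compound / Compound: one concentration, 10 µM, DMSO 0.25% / Incubation: 48 h compound exposure at 30 °C, humidified / Technique: optical density (absorbance) at 615 nm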
# RAM inhibit – yeast RAM network inhibition | actives 1.8% (n = 190,000) | S. cerevisiae dse1pr::URA3 reporter, 5-FOA growth OD615, 2 d; analog-sensitive cbk1-as2 kinase mutant strain | inhibition, % at 50 µM;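 active = inhibition above a set limit, 3 SD over mean compound inhibition, cut at about 8.4% in these data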;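 note: 0% = DMSO-only wells with no growth and 100% = 10 µM 1-NA-PP1 full growth; inhibition rescues growth on 5-FOA so higher OD means more RAM inhibition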
# Yeast growth inh – yeast BB579 growth reduction in restrictive medium. S. cerevisiae BB579 growth, OD615, 48 h. inhibition, % at 10 µM. actives 0.51% (n = 140,000);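 active = inhibition above a set limit, 3 SD over the mean compound inhibition, cut at about 44% in these data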
#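 Material: Saccharomyces cerevisiae DeaD strain BB579, replicative lifespan model yeast; buffer or medium: CSMM-D restrictive synthetic medium containing dextrose (glucose); compound: 10 µM single dose, DMSO 0.25%; timing: 48 h compound exposure at 30 °C after 4 h preincubation; signal: turbidity as optical density at 615 nm; benchmarks: positive control amphotericin B 10 µg/mL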
# Cl transport mod – modulators of human KCC2 chloride dependent transport | Q9H2X9 | KCC2 cells, thallium flux FluoZin-2 fluorescence | B-score of Tl+ flux slope (higher = more flux/activation; lower = inhibition) at 10 µM | actives 2.2% (n = 190,000) | AID 1456;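 active = thallium flux slope and its plate-corrected score both differing from the plate sample mean at a set confidence after two filtering rounds, in either direction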;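 note: slope of fluorescence scaled to starting intensity during 10 to 20 s after thallium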
# Target sequence (Q9H2X9 whole entry, looked up): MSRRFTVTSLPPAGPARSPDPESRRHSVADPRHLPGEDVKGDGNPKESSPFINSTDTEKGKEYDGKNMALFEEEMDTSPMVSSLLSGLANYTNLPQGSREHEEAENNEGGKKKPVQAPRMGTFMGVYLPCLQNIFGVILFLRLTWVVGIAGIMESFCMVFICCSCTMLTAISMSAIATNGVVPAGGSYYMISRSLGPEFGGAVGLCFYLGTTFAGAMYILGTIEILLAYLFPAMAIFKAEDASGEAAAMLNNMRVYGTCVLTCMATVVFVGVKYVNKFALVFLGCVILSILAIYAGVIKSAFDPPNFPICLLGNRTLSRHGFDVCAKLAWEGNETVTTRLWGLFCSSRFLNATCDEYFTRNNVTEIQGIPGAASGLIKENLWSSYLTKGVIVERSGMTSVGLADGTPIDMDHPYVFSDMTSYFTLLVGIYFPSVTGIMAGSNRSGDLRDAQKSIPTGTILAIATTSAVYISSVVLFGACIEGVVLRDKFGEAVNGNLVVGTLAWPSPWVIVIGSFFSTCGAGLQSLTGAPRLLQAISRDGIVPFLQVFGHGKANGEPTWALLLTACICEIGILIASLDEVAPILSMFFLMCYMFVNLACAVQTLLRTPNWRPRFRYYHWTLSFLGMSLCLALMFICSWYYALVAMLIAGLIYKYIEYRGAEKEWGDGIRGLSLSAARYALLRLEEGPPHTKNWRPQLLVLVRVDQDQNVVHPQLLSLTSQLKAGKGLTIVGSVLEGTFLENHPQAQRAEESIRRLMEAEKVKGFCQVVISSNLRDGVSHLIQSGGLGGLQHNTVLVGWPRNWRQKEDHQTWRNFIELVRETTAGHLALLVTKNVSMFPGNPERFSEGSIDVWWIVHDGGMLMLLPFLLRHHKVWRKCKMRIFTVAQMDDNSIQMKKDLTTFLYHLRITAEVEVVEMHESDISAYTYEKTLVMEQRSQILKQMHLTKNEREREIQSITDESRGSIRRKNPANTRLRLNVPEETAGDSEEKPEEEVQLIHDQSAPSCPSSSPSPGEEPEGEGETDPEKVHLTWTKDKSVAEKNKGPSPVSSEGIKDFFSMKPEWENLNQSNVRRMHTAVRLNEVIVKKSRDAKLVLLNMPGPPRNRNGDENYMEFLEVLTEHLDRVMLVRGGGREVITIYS
# KCC2 secondary – KCC2 (human) modulation, secondary assay | AID 1713 | shares compounds with Cl transport mod | normalised thallium flux (F/F0 slope) at 10 µM | actives 15% (n = 3,700) | HEK293-KCC2, thallium flux, FluoZin2 fluorescence; hits give high values;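 active = thallium flux slope above the same plate's solvent-only control mean plus 3 SD; inconclusive = the two replicate wells disagree; inactive = no significant difference from solvent-only control wells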
# KCC2 bumet counter – bumetanide-insensitive thallium flux in KCC2 cells with ouabain, counter-screen. actives 49% (n = 3,700). normalized thallium flux at 10 µM. AID 1714. shares compounds with Cl transport mod. HEK293-KCC2 + bumetanide/ouabain, thallium flux FluoZin2; hits give high values;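 active = thallium entry rate above the same plate's blocked-transporter control wells by more than 3 SD; inconclusive = the two repeat wells disagree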;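 note: raw slope of fluorescence over initial fluorescence between 10 and 20 s after thallium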
# KCC2 sec2 – KCC2 (human) modulation, second secondary assay; AID 1715; normalized thallium flux at 10 µM; actives 23% (n = 3,700); shares compounds with Cl transport mod; HEK293-KCC2, thallium flux FluoZin2 fluorescence; actives lie on both sides; F/F0 rise rate, 10–20 s post-thallium;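 active = thallium flux slope more than 3 SD above or below the plate's solvent-only control mean, mostly below; inconclusive = the two repeat wells disagreed; inactive = no significant shift from solvent-only controls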;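 note: raw slope with 0.1% DMSO as baseline and bumetanide as block control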
# HEK293 Tl flux – counter-screen for KCC2 modulators: effect in parental HEK293 cells | thallium flux FluoZin2, ouabain; baseline-ratio fluorescence slope, 10–20 s after thallium | actives 46% (n = 3,700) | shares compounds with Cl transport mod | thallium flux rate (normalised fluorescence) at 10 µM | AID 1716;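 active = thallium flux rate significantly above the same plate's solvent-only control wells, beyond their mean plus 3 SD; inconclusive = the two replicate wells gave conflicting results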
# KCC2 ouabain – confirmation of human KCC2 modulators with ouabain | actives 48% (n = 3,700) | shares compounds with Cl transport mod | HEK293-KCC2, thallium flux FluoZin2 fluorescence; bidirectional: low = inhibitor, high = activator | raw Tl+ flux slope (below DMSO = inhibition, above = activation) at 10 µM;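 active = thallium flux slope beyond 3 SD from same-plate DMSO control mean in most replicates, usually higher, sometimes lower; inconclusive = repeat tests gave conflicting results; inactive = no significant difference from controls in most replicates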;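 note: slope of initial-normalized fluorescence between seconds 10 and 20 after thallium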
# HEK counter2 – acts in parental HEK cells, second KCC2 counter-screen | shares compounds with Cl transport mod | HEK293 parental, thallium flux FluoZin-2 fluorescence slope | thallium flux slope at 10 µM | actives 33% (n = 3,700) | AID 1718;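 active = thallium flux slope above the same plate's solvent-control mean plus 3 SD in both duplicate wells; inconclusive = duplicate wells that disagreed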;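 note: run without ouabain in cells lacking the KCC2 cotransporter; slope of fluorescence scaled to its starting value between 10 and 20 s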
# An asterisk follows results filed as active; ? = inconclusive; . = no result given.
SMILES,WT yeast gro inh,Yeast lifespan up,RAM inhibit,Yeast growth inh,Cl transport mod,KCC2 secondary,KCC2 bumet counter,KCC2 sec2,HEK293 Tl flux,KCC2 ouabain,HEK counter2
S=C(NCc1cccs1)Nc1ccc(Br)cc1Cl,49.0,.,1.5,.,4.67*,0.00751,0.0095*,0.0312,0.0109*,0.0183,0.0124*
COCCNC(=S)N/N=C(\C)c1ccc(OC)cc1,-3.8,-1.4,0.0,-25.2,-0.0879,.,.,.,.,.,.
O=C(NNC(=S)Nc1ccccc1)c1cc(-c2cccnc2)nc2ccccc12,24.7,.,1.5,.,-1.04,.,.,.,.,.,.
O=C(Nc1nnc(-c2ccccc2)o1)C1CCCCC1,-12.1,-10.2,1.6,11.0,.,.,.,.,.,.,.
Cc1ccc(NC(=O)CN(C)C(=O)CCCN2C(=O)c3ccccc3C2=O)cc1,-4.8,-7.2,-0.8,-31.6,-3.06*,0.0106,0.00722,0.0369,0.00456,0.0212,0.0119
Nc1sc(-c2ccccc2)cc1-c1n[nH]c(=S)n1C1CCCCC1,.,.,.,.,3.98,.,.,.,.,.,.
Cc1ccc(N(C(=O)c2csnn2)C(C(=O)NC(C)(C)C)c2cccnc2)cc1 (stereo not drawn),7.0,.,1.7,.,0.0862,.,.,.,.,.,.
CN(C)S(=O)(=O)c1cc(NC(=O)CN2CCOCC2)ccc1Cl,10.2,.,3.4,.,-0.295,.,.,.,.,.,.
O=C(Cn1nnc2c(cnn2-c2ccc(F)cc2)c1=O)Nc1ccccc1C(F)(F)F,-11.6,.,3.1,.,-3.86*,0.00734,?,0.0326,0.00714,0.0169*,0.0102
CCS(=O)(=O)c1ccc2oc(SCC(=O)NCCc3ccccc3)nc2c1,2.9,.,-0.5,.,-0.555,.,.,.,.,.,.
CC1Cc2ccccc2N1C(=O)CSc1nnc2n1C(C)(C)Cc1ccccc1-2 (stereo not drawn),2.5,-5.0,1.5,-12.9,-5.57*,0.00583,?,0.0237*,0.00733,?,0.0108
O=C(CSc1cccc2cccnc12)Nc1ccc(S(=O)(=O)N2CCOCC2)cc1,.,.,.,.,9.57*,0.00604,0.0196*,0.028,0.0156*,?,0.0135*
COCCNC(=S)N/N=C(\C)c1ccc2cc(OC)ccc2c1,54.1,-4.6,4.2,-38.0,10.5*,0.00756,0.0353*,0.0331,0.0143*,0.0323*,0.0106
c1coc(-c2nnc3sc(Cc4cccs4)nn23)c1,-1.8,-24.2,-0.3,-30.9,.,0.00607,0.00483,0.0277,0.00785,?,0.0105
CCN(CC)S(=O)(=O)c1cccc(NC(=O)c2cncc(Br)c2)c1,23.9,.,0.3,.,-0.833,.,.,.,.,.,.
CN1CCCN(c2ncnc3scc(-c4ccc(F)cc4)c23)CC1,9.3,.,1.2,.,0.25,.,.,.,.,.,.
CCOC(=O)c1cnc(SC)nc1Sc1ccccc1,23.6,-8.7,-0.3,-21.9,.,0.00928,0.00692,0.0328,0.00749,0.0192,0.0112
CSc1ccc(NC(=O)NCc2ccccc2)cc1,.,.,.,.,0.589,.,.,.,.,.,.
COc1ccc(NC(=O)c2cccc(S(=O)(=O)N3CCc4ccccc43)c2)cn1,28.3,.,7.6,.,-1.17,.,.,.,.,.,.
CCOC(=O)c1sc(Nc2nc3c(OC)cccc3s2)nc1C,2.7,-11.0,3.8,-23.1,26*,0.00817,0.0117*,0.0408*,0.0254*,0.038*,0.0175*
CN1C/C(=C\c2ccc(N3CCOCC3)cc2)C(=O)/C(=C/c2ccc(N3CCOCC3)cc2)C1,-13.0,-2.1,1.2,-42.8,-9.18*,0.00277*,-0.000702*,0.0169*,0.00558*,0.00754*,?
CCOc1ccc(NC(=O)C(c2ccccn2)N(C(=O)CCl)c2ccc(F)cc2)cc1 (stereo not drawn),-9.5,0.1,1.8,-34.9,1.22,.,.,.,.,.,.
O=S(=O)(NCc1csc(-c2ccccc2)n1)c1ccc(Cl)s1,21.7,0.2,0.9,-33.6,-5.72*,0.00509,0.0141*,0.0221*,0.00685,0.0163*,?
COc1ccc(NC(=O)N2CCCC(c3nc(-c4ccc(OC)cc4)no3)C2)cc1 (stereo not drawn),5.2,.,1.1,.,-0.252,.,.,.,.,.,.
CC1Cc2ccccc2N1C(=O)CSc1ncc(-c2ccc(F)cc2)n1C (stereo not drawn),0.4,0.6,-0.5,9.4,-4.17*,0.00551,0.00359,0.0239*,0.00601*,0.0132*,?
SMILES,WT yeast gro inh,Yeast lifespan up,RAM inhibit,Yeast growth inh,Cl transport mod,KCC2 secondary,KCC2 bumet counter,KCC2 sec2,HEK293 Tl flux,KCC2 ouabain,HEK counter2
CCOc1ccc(/C=C2\SC(=S)N(NS(=O)(=O)c3ccc(C)cc3)C2=O)cc1OC,.,.,.,.,24*,0.00655,0.0392*,0.029,0.0212*,?,0.0141*
Cc1ccc(/C=C/C(=O)c2ccccc(=O)c2O)c(C)c1,0.4,-10.5,2.4,99.5*,67.7*,0.013*,0.0882*,0.0403*,0.0562*,0.0728*,0.0197*
O=C(NCCN=C1NS(=O)(=O)c2ccccc21)c1ccncc1,-36.8,-8.0,1.9,-16.0,7.02*,0.0109,0.00582,0.0321,?,0.0222,0.01
Cc1nc(N2CCN(Cc3ccccc3)CC2)c(C#N)c2c1COC(C)(C)C2,-2.4,.,-1.3,-40.1,-3.41*,0.00563,0.00302,0.021*,?,0.0109*,0.00931
CC(=O)C1=C(C)NC(C)=C(C(C)=O)C1c1ccc(-c2ccccc2Cl)o1,14.0,-11.2,3.6,-16.8,.,.,.,.,.,.,.
CC1CCCCC1NC(=S)NC(=O)c1ccccc1Br (stereo not drawn),8.5,3.7,2.5,-17.2,22.4*,0.0074,0.00967*,0.0348,0.0143*,0.0272*,0.0152*
O=C(NCc1ccccc1)c1cccc(COc2ccc(Cl)cc2)c1,49.5,-12.3,4.5,6.5,-0.132,.,.,.,.,.,.
CCCCn1c2nc3ccccc3nc2c2c(=N)oc(C)nc21,10.2,.,.,.,.,.,.,.,.,.,.
S=C(Nc1cccnc1)NC1CCCCCCC1,1.6,-4.9,1.9,-9.3,0.144,.,.,.,.,.,.
O=c1c(/C=N/OCc2ccc(Cl)cc2Cl)c[nH]n1-c1cccc(Cl)n1,55.9,.,2.3,.,36.6*,0.00805,0.0774*,0.0746*,0.0711*,0.0735*,0.0662*
CCOC(=O)c1csc(Nc2nc3ccc(F)cc3s2)n1,12.6,-16.2,3.5,-45.1,27.4*,0.0204*,0.0789*,0.0335,0.0556*,0.057*,0.0183*
